# Experimental data from different studies.
# Lines come from different studies, so protocols differ.
# Target: Tyrosine-protein kinase receptor TYRO3 (TYRO3, Homo sapiens, UniProt Q06418)
# One construct used (Q06418 41-890): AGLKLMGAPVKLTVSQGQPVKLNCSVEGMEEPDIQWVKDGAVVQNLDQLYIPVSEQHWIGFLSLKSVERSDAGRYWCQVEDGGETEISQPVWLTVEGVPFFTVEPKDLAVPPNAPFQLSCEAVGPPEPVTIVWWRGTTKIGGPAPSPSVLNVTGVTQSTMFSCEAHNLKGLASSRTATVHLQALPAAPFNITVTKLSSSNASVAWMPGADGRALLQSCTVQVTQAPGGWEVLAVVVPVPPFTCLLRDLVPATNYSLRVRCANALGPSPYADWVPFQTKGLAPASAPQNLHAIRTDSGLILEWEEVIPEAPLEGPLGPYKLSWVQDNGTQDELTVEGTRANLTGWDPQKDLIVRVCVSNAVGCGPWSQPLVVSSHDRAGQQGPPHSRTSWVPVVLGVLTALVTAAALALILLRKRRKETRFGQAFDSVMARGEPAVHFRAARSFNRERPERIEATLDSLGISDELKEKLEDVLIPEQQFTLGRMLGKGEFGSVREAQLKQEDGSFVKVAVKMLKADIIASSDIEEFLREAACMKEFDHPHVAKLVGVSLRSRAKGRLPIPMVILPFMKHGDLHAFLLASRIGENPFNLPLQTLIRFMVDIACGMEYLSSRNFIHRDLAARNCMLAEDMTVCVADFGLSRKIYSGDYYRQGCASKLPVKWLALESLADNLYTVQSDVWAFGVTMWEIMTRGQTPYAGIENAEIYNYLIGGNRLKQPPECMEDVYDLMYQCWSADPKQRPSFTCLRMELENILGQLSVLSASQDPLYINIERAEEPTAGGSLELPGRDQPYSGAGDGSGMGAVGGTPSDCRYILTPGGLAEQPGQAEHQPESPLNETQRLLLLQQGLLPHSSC
SMILES,read-out,mode,method,concentration,measurement,value
Cn1cncc1[C@@](O)(COc1ccc(C#N)cc1-c1ccc(OC(F)(F)F)cc1)c1ccc(C#N)cc1,cell-free assay,,competition with immobilised ligand,1 µM,remaining binding,100%
Cc1nn(C)cc1-c1nc2c(N3CCN(Cc4ccc(Cl)cc4)CC3)c(Cl)cnc2[nH]1,binding,,competition with immobilised ligand,1 µM,remaining binding,73%
C#Cc1n[nH]c2c(-c3cn([C@@H](C)c4ccccn4)c(=O)[nH]c3=O)cc(F)cc12,enzyme activity,inhibitor,,0.1 µM,inhibition,30.8%
N#CC1(c2ccccn2)CCN(Cc2cc(C(=O)O)c(=O)n3ccccc23)CC1,cell-free assay,,competition with immobilised ligand,1 µM,remaining binding,98%
CC(C)(C)c1cc(C=C(C#N)C#N)cc(Br)c1O,enzyme activity,inhibitor,,0.5 µM,remaining activity,110%
Cn1cc(-c2cccc(N3CCc4c(sc5c4CC(C)(C)C5)C3=O)c2CO)cc(Nc2ccncn2)c1=O,enzyme activity,inhibitor,,1 µM,inhibition,4%
C#Cc1n[nH]c2c(-c3cn([C@@H](C)c4ccccc4)c(=O)[nH]c3=O)cc(F)cc12,enzyme activity,inhibitor,,0.1 µM,inhibition,47.7%
Cn1cc(-c2cc(F)cc(N3CCn4c(cc5c4CCCC5)C3=O)c2CO)cc(Nc2ccc(N3CCN(C4COC4)CC3)cn2)c1=O,enzyme activity,inhibitor,,0.1 µM,inhibition,17%
O=c1[nH]c2ccccc2n1C1CCN(Cc2ccc(-c3[nH]c4cc5ncnc5cc4nc3-c3ccccc3)cc2)CC1,cell-free assay,,,0.5 µM,remaining signal,103%
COc1ncccc1-c1cnn2ccc(N3CCN(C(=O)OC(C)C)CC3)nc12,binding,,competition with immobilised ligand,1 µM,remaining binding,100%
